Results published in ChEMBL document CHEMBL3286242, “Design, synthesis and biological evaluation of arylcinnamide hybrid derivatives as novel anticancer agents” (Eur J Med Chem, 2014).
Calls of active or inactive are those of the source. No cut-off for these calls is given here.

What was measured:
HeLa [1] = test: Induction of apoptosis in human HeLa cells assessed as GSH depletion at 1 to 2.5 uM after 24 hrs by CMFDA staining-based flow cytometry in presence of N-acetylcysteine; type: functional, cell-based
In short: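 HeLa cells treated 24 h with compound, alone or with 100 μM NAC; harvested and loaded with 5 μM CMFDA, 30 min at 37 °C; intracellular GSH read as CMFDA fluorescence by flow cytometry; means ± SEM.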

CCRF-CEM [2] = test: Resistance ratio of IC50 for human CEM/VBL100 cells to IC50 for human CEM cells; type: functional
In short: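 Ratio of IC50 in resistant line to IC50 in parental line (CEMVbl-100/CEM; LoVoDoxo/LoVo), each IC50 from 72 h MTT dose–response curves, ≥3 independent experiments.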

HeLa [3] = test: Induction of apoptosis in human HeLa cells assessed as caspase-9 activation at 1 to 2.5 uM after 24 to 48 hrs by Western blotting analysis; type: functional, cell-based
In short: (§1)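 HeLa cells treated at indicated concentrations and times; washed in cold PBS, lysed 30 min at 0 °C, cleared at 15 000 × g; 20 μg protein resolved on 7.5–15% gradient SDS-PAGE, blotted to PVDF, primary antibodies 2 h room temperature, peroxidase secondary 60 min, ECL detection; β-actin reprobe for loading.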

HeLa [4] = test: Induction of apoptosis in human HeLa cells assessed as caspase-8 activation at 1 to 2.5 uM after 24 to 48 hrs by Western blotting analysis; type: functional, cell-based; in short: as §1
MCF7 = test: Cytotoxicity against human MCF7 cells assessed as growth inhibition after 72 hrs by MTT assay; type: functional, cell-based; details: MCF7, 72 h
[5] = Selectivity ratio of IC50 for human resting PBMC to IC50 for human CEM cells; type: ADME, cell-based, CCRF-CEM; details: resting PBMC versus CEM cells, read-out: Ratio IC50
HeLa [6] = test: Induction of apoptosis in human HeLa cells assessed as cell viability at 2.5 uM after 48 hrs by MTT assay in presence of dithiothreitol; type: functional, cell-based
In short: (§2)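 HeLa cells exposed to 2.5 μM compound for 48 h with scavengers (NAC 100 μM, GSH 1 mM or DTT 1 mM, among others); viability by MTT; means ± SEM of four independent experiments, Student's t-test.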

HeLa [7] = test: Cell cycle arrest in human HeLa cells assessed as reduction in S phase after 24 hrs by propidium iodide staining-based flow cytometry; type: functional
In short: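 HeLa cells in exponential growth (2.5 × 10^5) treated 24 h at various concentrations; ethanol-fixed (70%, ice-cold), lysed with RNase A/0.1% Triton X-100, PI-stained; DNA content by flow cytometry, phase percentages from DNA histograms.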

LoVo = test: Cytotoxicity against human LoVo cells assessed as growth inhibition after 72 hrs by MTT assay; type: functional, cell-based
HeLa [8] = test: Induction of apoptosis in human HeLa cells assessed as cell viability at 2.5 uM after 48 hrs by MTT assay in presence of reduced glutathione; type: functional, cell-based; in short: as §2
HeLa [9] = test: Induction of intracellular ROS generation in human HeLa cells at 1 to 5 uM after 1 to 6 hrs by hydroethidine staining-based flow cytometry; type: functional, cell-based
In short: (§3)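 HeLa cells treated at various concentrations and times; ROS followed by flow cytometry with H2DCFDA or hydroethidine (HE, mainly superoxide).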

HeLa [10] = test: Induction of apoptosis in human HeLa cells assessed as cell viability at 2.5 uM after 48 hrs by MTT assay in presence of N-acetylcysteine; type: functional, cell-based; in short: as §2
HeLa [11] = test: Induction of apoptosis in human HeLa cells assessed as PARP cleavage after 24 to 48 hrs by Western blotting analysis; type: functional, cell-based; in short: as §1
Tubulin (Homo sapiens) = Tubulin (Homo sapiens) (UniProt P68371+Q9H4B7+P0DPH7+P68366+Q13509+Q71U36+P04350+Q3ZCM7+P07437+P68363+Q9BQE3+Q6PEY2+Q13885+Q9BVA1+Q9BUF5); test: Inhibition of tubulin polymerization in human HeLa cells assessed as microtubule disruption at 2.5 to 5 uM after 24 hrs by immunofluorescence microscopy relative to untreated control; type: cell-based
In short: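 HeLa cells exposed 24 h to 2.5 or 5.0 μM versus untreated; fixed in cold 4% formaldehyde 15 min, stained with anti-β-tubulin monoclonal (1:1000) and Alexa secondary (1:2000), DAPI counterstain; imaged by confocal microscopy at 20×.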

HeLa [12] = test: Induction of intracellular ROS generation in human HeLa cells after 1 to 6 hrs by H2DCFDA staining-based flow cytometry; type: functional, cell-based; in short: as §3
PBMC = test: Cytotoxicity against human resting PBMC assessed as growth inhibition after 72 hrs by MTT assay; type: cell-based
In short: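 Healthy-donor PBMC from Lymphoprep gradient, rested overnight in RPMI-1640/10% FBS; non-adherent cells at 5 × 10^5 cells/mL without PHA, treated 72 h with varying concentrations; viability by MTT; IC50 mean ± SEM, three separate experiments.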

Jurkat = test: Cytotoxicity against human Jurkat cells assessed as growth inhibition after 72 hrs by MTT assay; type: functional, cell-based
HeLa [13] = test: Induction of apoptosis in human HeLa cells assessed as reduction in Bcl-2 protein expression at 1 to 2.5 uM after 48 hrs by Western blotting analysis; type: functional, cell-based; in short: as §1
[14] = Cytotoxicity against human LoVo/DX cells assessed as growth inhibition after 72 hrs by MTT assay; type: functional, cell-based
HeLa [15] = test: Induction of apoptosis in human HeLa cells assessed as mitochondrial depolarization at 1 to 5 uM after 12 hrs by JC-1 staining-based flow cytometry; type: functional, cell-based
HeLa [16] = test: Cytotoxicity against human HeLa cells assessed as growth inhibition after 72 hrs by MTT assay; type: functional, cell-based
HeLa [17] = test: Induction of apoptosis in human HeLa cells assessed as increase in Bid protein expression at 1 uM after 24 hrs by Western blotting analysis; type: functional, cell-based
[18] = Cytotoxicity against human CEM/VBL100 cells assessed as growth inhibition after 72 hrs by MTT assay; type: functional, cell-based; details: CEM/VBL100, 72 h
CCRF-CEM [19] = test: Cytotoxicity against human CEM cells assessed as growth inhibition after 72 hrs by MTT assay; type: functional, cell-based
HeLa [20] = test: Induction of apoptosis in human HeLa cells assessed as increase in Bax protein expression at 1 to 2.5 uM after 24 to 48 hrs by Western blotting analysis; type: functional, cell-based
[21] = Selectivity ratio of IC50 for human resting PBMC to IC50 for human Jurkat cells; type: ADME, cell-based; details: resting PBMC versus Jurkat cells, read-out: Ratio IC50
HeLa [22] = test: Induction of apoptosis in human HeLa cells assessed as caspase-3 activation after 24 to 48 hrs by Western blotting analysis; type: functional, cell-based; in short: as §1
HeLa [23] = test: Induction of DNA damage in human HeLa cells assessed as increase in gammaH2A.X protein expression at 1 to 2.5 uM after 24 hrs by Western blotting analysis; type: functional, cell-based
[24] = Cytotoxicity against human SEM cells assessed as growth inhibition after 72 hrs by MTT assay; type: functional, cell-based
HeLa [25] = test: Induction of apoptosis in human HeLa cells assessed as caspase-3 activation at 1 to 2.5 uM by Western blotting analysis; type: functional, cell-based; details: TDE = time-dependent effect; in short: as §1
HeLa [26] = test: Induction of apoptosis in human HeLa cells assessed as reduction in Bcl-2 protein expression at 1 to 2.5 uM by Western blotting analysis; type: functional, cell-based; details: TDE = time-dependent effect; in short: as §1

C=C(Br)C(=O)Nc1ccc(/C=C/C(=O)Nc2cc(OC)c(OC)c(OC)c2)cc1
Activity (HeLa [1]): inactive
Ratio IC50 (CCRF-CEM [2]): 0.6
Activity (HeLa [3]): inactive
Activity (HeLa [4]): Active
IC50 (MCF7): 3000 nM
selectivity ratio [5]: 10
Activity (HeLa [6]): inactive
Activity (HeLa [7]): Active
IC50 (LoVo): 2100 nM
Activity (HeLa [8]): inactive
Activity (HeLa [9]): inactive
Activity (HeLa [10]): inactive
Activity (HeLa [11]): Dose-dependent effect
inhibition (Tubulin (Homo sapiens)): inactive
Activity (HeLa [12]): Dose-dependent effect
IC50 (PBMC): 3.5 µM
IC50 (Jurkat): 410 nM
Activity (HeLa [13]): Active
IC50 [14]: 1370 nM
Activity (HeLa [15]): Active
IC50 (HeLa [16]): 490 nM
Activity (HeLa [17]): inactive
IC50 [18]: 15 nM
IC50 (CCRF-CEM [19]): 25 nM
Activity (HeLa [20]): inactive
selectivity ratio [21]: 10
Activity (HeLa [22]): Dose-dependent effect
Activity (HeLa [23]): Active
IC50 [24]: 110 nM
Activity (HeLa [25]): tde
Activity (HeLa [26]): tde
